Test results taken from article PMC12135072 (RSC Medicinal Chemistry, 2025).

Legend:
[1] = test system: MCF7 (ATCC – HTB-22, breast carcinoma); test: MTT cell viability assay, MCF7; format: cell-based; settings: Homo sapiens, MCF7, read-out: IC50 MCF7
[2] = test system: A549 (ATCC – CCL-185, lung carcinoma); test: MTT cell viability assay, A549; format: cell-based; settings: Homo sapiens, A549, read-out: IC50 A549
[3] = test system: HCT116 (ATCC – CCL-247, colon carcinoma); test: MTT cell viability assay, HCT116; format: cell-based; settings: Homo sapiens, HCT-116, read-out: IC50 HCT116
[4] = test system: MRC5 (ATCC – CCL-171, human diploid fibroblast cell line); test: cells; settings: MRC5, read-out: IC50 MRC5
MCF7 cells = test: Cell cycle analysis; format: cell-based; settings: compounds at IC50, ETP 10 μM
Method in brief: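 MCF7 cells were treated with the test compounds for 24 and 48 h, with etoposide as the positive control and 0.1% DMSO as the vehicle. Cells were stained with propidium iodide and their G1, S and G2 distribution was read by flow cytometry. n = 3; two-way ANOVA with Tukey's test.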

MCF7 cell line = test: γH2AX labelling for DNA double-strand breaks; format: cell-based; settings: compounds at IC50, etoposide 10 μM
Method in brief: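 To detect DNA double-strand breaks, MCF7 cells were exposed to the test compounds for 24 and 48 h, with etoposide as the positive control and 0.1% DMSO as the vehicle. γH2AX labelling was quantified by flow cytometry. n = 3; two-way ANOVA with Tukey's test.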

MCF7 breast cancer cells = test: Apoptosis, annexin V staining and flow cytometry; format: cell-based; settings: compounds at IC50, etoposide 10 μM
Method in brief: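 MCF7 cells were exposed to the test compounds for 24 or 48 h, with etoposide (10 μM) as the positive control and 0.1% DMSO as the untreated control. Cells were stained with annexin V and analysed by flow cytometry into live, early apoptotic and late apoptotic fractions.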

Row | SMILES | IC50 [1] [µM] | IC50 [2] [µM] | IC50 [3] [µM] | IC50 [4] [µM] | other results
1 | Cc1ccn(-c2ccc(C3C(C#N)=C(N)OC4=C3C(=O)CCC4)cc2)n1 (stereo not drawn) [Compound 7a, 2-amino-4-(4-(3-methyl-1H-pyrazol-1-yl)phenyl)-5-oxo-5,6,7,8-tetrahydro-4H-chromene-3-carbonitrile] | 190 ± 5.34 | 89.7 ± 4.38 | 139 ± 3.89 | > 200 | 
2 | Cc1cnn(-c2ccc(C3C(C#N)=C(N)OC4=C3C(=O)CCC4)cc2)c1 (stereo not drawn) [Compound 7b, 2-Amino-4-(4-(4-methyl-1H-pyrazol-1-yl)phenyl)-5-oxo-5,6,7,8-tetrahydro-4H-chromene-3-carbonitrile] | 24 ± 2.27 | 147 ± 3.61 | 163 ± 3.14 | > 200 | 
3 | Cc1cc(C)n(-c2ccc(C3C(C#N)=C(N)OC4=C3C(=O)CCC4)cc2)n1 (stereo not drawn) [Compound 7c, 2-Amino-4-(4-(3,5-dimethyl-1H-pyrazol-1-yl)phenyl)-5-oxo-5,6,7,8-tetrahydro-4H-chromene-3-carbonitrile] | 22.9 ± 1.31 | > 200 | 194 ± 6.01 | > 200 | 
4 | N#CC1=C(N)OC2=C(C(=O)CCC2)C1c1ccc(-n2cc(Br)cn2)cc1 (stereo not drawn) [Compound 7d, 2-Amino-4-(4-(4-bromo-1H-pyrazol-1-yl)phenyl)-5-oxo-5,6,7,8-tetrahydro-4H-chromene-3-carbonitrile] | 56.1 ± 3.79 | 23.6 ± 1.29 | 45.7 ± 0.67 | > 200 | 
5 | N#CC1=C(N)OC2=C(C(=O)CCC2)C1c1ccc(-n2ccc(C(F)(F)F)n2)cc1 (stereo not drawn) [Compound 7e, 2-Amino-5-oxo-4-(4-(3-(trifluoromethyl)-1H-pyrazol-1-yl)phenyl)-5,6,7,8-tetrahydro-4H-chromene-3-carbonitrile] | 15 ± 0.78 | 18 ± 0.45 | 72.2 ± 0.96 | > 200 | 
6 | Cc1cncn1-c1ccc(C2C(C#N)=C(N)OC3=C2C(=O)CC(C)(C)C3)cc1 (stereo not drawn) [Compound 8c, 2-Amino-7,7-dimethyl-4-(4-(5-methyl-1H-imidazol-1-yl)phenyl)-5-oxo-5,6,7,8-tetrahydro-4H-chromene-3-carbonitrile] | 83.2 ± 2.11 | 133 ± 5.81 | 162 ± 6.91 | > 200 | 
7 | CCc1nccn1-c1ccc(C2C(C#N)=C(N)OC3=C2C(=O)CC(C)(C)C3)cc1 (stereo not drawn) [Compound 8d, 2-Amino-4-(4-(2-ethyl-1H-imidazol-1-yl)phenyl)-7,7-dimethyl-5-oxo-5,6,7,8-tetrahydro-4H-chromene-3-carbonitrile] | > 200 | 19.8 ± 0.94 | 137 ± 5.82 | > 200 | 
8 | CC1(C)CC(=O)C2=C(C1)OC(N)=C(C#N)C2c1ccc(-n2cnc(Br)c2)cc1 (stereo not drawn) [Compound 8e, 2-Amino-4-(4-(4-bromo-1H-imidazol-1-yl)phenyl)-7,7-dimethyl-5-oxo-5,6,7,8-tetrahydro-4H-chromene-3-carbonitrile] | 74.87 ± 0.17 | 30.6 ± 1.85 | 77.6 ± 1.58 | > 200 | 
9 | N#CC1=C(N)Oc2c(c(=O)oc3ccccc23)C1c1ccc(OCc2cn(-c3ccccc3)nn2)cc1 (stereo not drawn) [Compound 15a, 2-Amino-5-oxo-4-(4-((1-phenyl-1H-1,2,3-triazol-4-yl)methoxy)phenyl)-4H,5H-pyrano[3,2-c]chromene-3-carbonitrile] | > 200 | > 200 | > 200 | 146.5 ± 0.53 | 
10 | N#CC1=C(N)Oc2c(c(=O)oc3ccccc23)C1c1ccc(OCc2cn(-c3ccc(Cl)cc3)nn2)cc1 (stereo not drawn) [Compound 15b, 2-Amino-4-(4-((1-(4-chlorophenyl)-1H-1,2,3-triazol-4-yl)methoxy)phenyl)-5-oxo-4H,5H-pyrano[3,2-c]chromene-3-carbonitrile] | > 200 | > 200 | > 200 | > 200 | 
11 | N#CC1=C(N)Oc2c(c(=O)oc3ccccc23)C1c1ccc(OCc2cn(-c3ccc(Br)cc3)nn2)cc1 (stereo not drawn) [Compound 15c, 2-Amino-4-(4-((1-(4-bromophenyl)-1H-1,2,3-triazol-4-yl)methoxy)phenyl)-5-oxo-4H,5H-pyrano[3,2-c]chromene-3-carbonitrile] | > 200 | > 200 | > 200 | 66.9 ± 1.6 | 
12 | Cc1ccc(-n2cc(COc3ccc(C4C(C#N)=C(N)Oc5c4c(=O)oc4ccccc54)cc3)nn2)cc1 (stereo not drawn) [Compound 15d, 2-Amino-5-oxo-4-(4-((1-(p-tolyl)-1H-1,2,3-triazol-4-yl)methoxy)phenyl)-4H,5H-pyrano[3,2-c]chromene-3-carbonitrile] | > 200 | > 200 | > 200 | > 200 | 
13 | COc1ccc(-n2cc(COc3ccc(C4C(C#N)=C(N)Oc5c4c(=O)oc4ccccc54)cc3)nn2)cc1 (stereo not drawn) [Compound 15e, 2-Amino-4-(4-((1-(4-methoxyphenyl)-1H-1,2,3-triazol-4-yl)methoxy)phenyl)-5-oxo-4H,5H-pyrano[3,2-c]chromene-3-carbonitrile] | > 200 | > 200 | > 200 | > 200 | 
14 | N#CC1=C(N)Oc2c(c(=O)oc3ccccc23)C1c1ccc(-n2ccnn2)cc1 (stereo not drawn) [Compound 15f, 4-(4-(1H-1,2,3-Triazol-1-yl)phenyl)-2-amino-5-oxo-4H,5H-pyrano[3,2-c]chromene-3-carbonitrile] | 145 ± 2.75 | 72.9 ± 2.26 | 163 ± 5.45 | 156 ± 0.48 | 
15 | N#CC1=C(N)Oc2c(c(=O)oc3ccccc23)C1c1ccc(-n2cnnn2)cc1 (stereo not drawn) [Compound 15g, 4-(4-(1H-Tetrazol-1-yl)phenyl)-2-amino-5-oxo-4H,5H-pyrano[3,2-c]chromene-3-carbonitrile] | > 200 | > 200 | > 200 | > 200 | 
16 | Cc1cc2c(c(=O)o1)C(c1ccc(OCc3cn(-c4ccccc4)nn3)cc1)C(C#N)=C(N)O2 (stereo not drawn) [Compound 17a, 2-Amino-7-methyl-5-oxo-4-(4-((1-phenyl-1H-1,2,3-triazol-4-yl)methoxy)phenyl)-4H,5H-pyrano[4,3-b]pyran-3-carbonitrile] | > 200 | 80.5 ± 4.68 | > 200 | > 200 | 
17 | Cc1cc2c(c(=O)o1)C(c1ccc(OCc3cn(-c4ccc(Cl)cc4)nn3)cc1)C(C#N)=C(N)O2 (stereo not drawn) [Compound 17b, 2-Amino-4-(4-((1-(4-chlorophenyl)-1H-1,2,3-triazol-4-yl)methoxy)phenyl)-7-methyl-5-oxo-4H,5H-pyrano[4,3-b]pyran-3-carbonitrile] | 36.06 ± 0.31 | 20.4 ± 1.87 | 47.4 ± 4.13 | > 200 | 
18 | Cc1cc2c(c(=O)o1)C(c1ccc(OCc3cn(-c4ccc(Br)cc4)nn3)cc1)C(C#N)=C(N)O2 (stereo not drawn) [Compound 17c, 2-Amino-4-(4-((1-(4-bromophenyl)-1H-1,2,3-triazol-4-yl)methoxy)phenyl)-7-methyl-5-oxo-4H,5H-pyrano[4,3-b]pyran-3-carbonitrile] | > 200 | > 200 | > 200 | > 200 | 
19 | Cc1ccc(-n2cc(COc3ccc(C4C(C#N)=C(N)Oc5cc(C)oc(=O)c54)cc3)nn2)cc1 (stereo not drawn) [Compound 17d, 2-Amino-7-methyl-5-oxo-4-(4-((1-(p-tolyl)-1H-1,2,3-triazol-4-yl)methoxy)phenyl)-4H,5H-pyrano[4,3-b]pyran-3-carbonitrile] | > 200 | > 200 | > 200 | > 200 | 
20 | COc1ccc(-n2cc(COc3ccc(C4C(C#N)=C(N)Oc5cc(C)oc(=O)c54)cc3)nn2)cc1 (stereo not drawn) [Compound 17e, 2-Amino-4-(4-((1-(4-methoxyphenyl)-1H-1,2,3-triazol-4-yl)methoxy)phenyl)-7-methyl-5-oxo-4H,5H-pyrano[4,3-b]pyran-3-carbonitrile] | 52.2 ± 1.34 | > 200 | > 200 | > 200 | 
21 | Cc1cc2c(c(=O)o1)C(c1ccc(-n3ccnn3)cc1)C(C#N)=C(N)O2 (stereo not drawn) [Compound 17f, 4-(4-(1H-1,2,3-Triazol-1-yl)phenyl)-2-amino-7-methyl-5-oxo-4H,5H-pyrano[4,3-b]pyran-3-carbonitrile] | 30.3 ± 1.73 | > 200 | > 200 | > 200 | 
22 | Cc1cc2c(c(=O)o1)C(c1ccc(-n3cnnn3)cc1)C(C#N)=C(N)O2 (stereo not drawn) [Compound 17g, 4-(4-(1H-Tetrazol-1-yl)phenyl)-2-amino-7-methyl-5-oxo-4H,5H-pyrano[4,3-b]pyran-3-carbonitrile] | 39.2 ± 2.71 | 164 ± 3.26 | > 200 | > 200 | 
23 | COc1cc([C@@H]2c3cc4c(cc3[C@@H](O[C@@H]3O[C@@H]5CO[C@@H](C)O[C@H]5[C@H](O)[C@H]3O)[C@H]3COC(=O)[C@H]23)OCO4)cc(OC)c1O [Etoposide, reference compound] |  |  |  |  | cells in G1 phase (MCF7 cells; MCF7, 24 hours): 26.61 ± 0.54%; cells in G2 (G2/M) phase (MCF7 cells; MCF7, 24 hours): 49.03 ± 0.99%; G1 phase population (MCF7 cells; MCF7, 48 hours): 18.3 ± 1.67%; G2 (G2/M) phase population (MCF7 cells; MCF7, 48 hours): 59.36 ± 4.79%; γH2AX levels (MCF7 cell line; MCF7, 24 hours): 8.8 ± 0.62; γH2AX levels (MCF7 cell line; MCF7, 48 hours): 39.44 ± 1.69; early apoptotic cells (MCF7 breast cancer cells; MCF7, 24 hours): 6.42 ± 0.27%; late apoptotic cells (MCF7 breast cancer cells; MCF7, 24 hours): 12.25 ± 0.08%; early apoptotic cells (MCF7 breast cancer cells; MCF7, 48 hours): 3.28 ± 0.16%; late apoptotic cells (MCF7 breast cancer cells; MCF7, 48 hours): 11.8 ± 0.29%; live cells (MCF7 breast cancer cells; MCF7, 48 hours): 83.15 ± 0.50%
